From PubChem BioAssay
Activity calls are given as the source filed them.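 How the source made its calls, unless noted: active means GFP response above 150% of the DMSO level; inconclusive means fewer than 70 events counted for a yeast strain; inactive means the rest.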

Columns and labels:
[1] = hit retest on RPL19A-GFP reporter strain – cell-based, S. cerevisiae, flow cytometry, cherry picks, mother/daughter gates, confirmation (AID 2270;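 active means GFP response below 50% of the DMSO control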); conditions: 3 h, at 10 µM, stronger effect = lower value, 100 = same GFP as DMSO wells
[2] = yeast TOR pathway reporter LAP4-GFP change – cell-based, cherry picks, flow cytometry, mother/daughter gates, confirmation (AID 2271;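 active means GFP response above 150% of the DMSO control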;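 further: ratio of sample to DMSO plate mean so 100% equals DMSO level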); conditions: S. cerevisiae LAP4-GFP strain, 3 h, at 10 µM, stronger effect = higher value, 100 means same as DMSO control
Procedure, shortened: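 System: GFP-fusion yeast strain | Input: Yeast cells seeded at OD600 of 0.2 | Technique: HT flow cytometry, GFP fluorescence channel | Read-out: % GFP response vs DMSO | Dosing: Single test-compound dose, 10 µM final | Controls: Positive rapamycin (400 ng/mL), negative DMSO | Times: 3 h treatment at 30 °C with rotation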

[3] = TOR pathway reporter MEP2-GFP, retest of hits – S. cerevisiae, flow cytometry GFP, cherry picks, confirmation (AID 2272;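 active means GFP response above 150% of the DMSO control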;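 further: ratio of well signal to plate DMSO mean so 100% equals DMSO level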); conditions: S. cerevisiae MEP2-GFP strain, 3 h, at 10 µM, stronger effect = higher value
[4] = yeast AGP1-GFP fluorescence change, single-dose – cell-based, flow cytometry, S. cerevisiae, cherry picks, confirmation (AID 2273);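 further: median GFP channel fluorescence over the whole cell population gate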; conditions: S. cerevisiae AGP1-GFP strain, 3 h, at 10 µM
[5] = TOR pathway CIT2 reporter hit retest – S. cerevisiae, GFP fusion, cherry picks, mother/daughter gates, confirmation (AID 2274); conditions: S. cerevisiae CIT2-GFP strain, flow cytometry, 3 h, at 10 µM, stronger effect = higher value
[6] = measured here: daughter cell gate
[7] = measured here: mother cell gate
[8] = measured here: daughter cell gate response
[9] = measured here: mother cell gate response

Compound	GFP response vs DMSO [1]	GFP response vs DMSO [1, 6] [%]	GFP response vs DMSO [1, 7] [%]	GFP response relative to DMSO [2]	GFP response relative to DMSO [2, 8] [%]	GFP response relative to DMSO [2, 9] [%]	GFP response vs DMSO [3]	GFP response, % of DMSO [4]	GFP response, % of DMSO [5]	GFP response, % of DMSO [5, 6] [%]	GFP response, % of DMSO [5, 7] [%]
CCOC(=O)C(N)CSC1CC(=O)N(c2ccc(C(=O)OC)cc2)C1=O (stereo not drawn)	98% (inactive)	98.4	98.7	102% (inactive)	102	101	100% (inactive)	98.1% (inactive)	98.3% (inactive)	99.1	97.3
CCOC(=O)C1=C(Cc2ccc(F)cc2)C(=O)c2ccccc2C1=O	97.8% (inactive)	99.6	95.8	101% (inactive)	97.9	104	106% (inactive)	92.5% (inactive)	95% (inactive)	96.4	92.1
COc1ccc(OC)c(C2CC(c3c(-c4ccccc4)c4cc(Cl)ccc4[nH]c3=O)=NN2S(C)(=O)=O)c1 (stereo not drawn)	100% (inactive)	99	102	92.6% (inactive)	92.5	97.2	100% (inactive)	96.1% (inactive)	97.8% (inactive)	96.5	97.7
N#Cc1cc(Sc2ccccn2)c([N+](=O)[O-])cc1C#N	107% (inactive)	110	106	121% (inactive)	123	118	143% (inactive)	106% (inactive)	123% (inactive)	125	120
Cc1cc(NCCN2CCOCC2)n2ncc(-c3ccccc3)c2n1	99.6% (inactive)	99.8	99.4	107% (inactive)	110	107	103% (inactive)	89.3% (inactive)	103% (inactive)	99.3	104
O=C(COC(=O)c1cccs1)Nc1nc(-c2ccccc2)cs1	97% (inactive)	95.6	98.4	99.2% (inactive)	99.2	99.3	96.2% (inactive)	99.1% (inactive)	99.7% (inactive)	99.1	96.1
CN1C(=O)c2cccc3c(Cl)ccc(c23)C1=O	97.8% (inactive)	95.7	98	107% (inactive)	107	107	105% (inactive)	92.4% (inactive)	97.3% (inactive)	95.6	98.1
O=C(O)CSC1CC(=O)N(c2ccc(Cl)c(Cl)c2)C1=O (stereo not drawn)	97.8% (inactive)	97.8	97.5	108% (inactive)	113	107	101% (inactive)	101% (inactive)	100% (inactive)	99.3	100
CCOC(=O)c1sc(NC(=O)c2ccc3ncsc3c2)nc1C	98% (inactive)	95	94.8	95.3% (inactive)	96	93.4	110% (inactive)	96.4% (inactive)	98.6% (inactive)	95.8	93.8
Cc1nc2c(-c3ccc(F)cc3)c(C)nn2c(N2CCOCC2)c1C	100% (inactive)	101	100	96.5% (inactive)	96.5	97.5	104% (inactive)	98.7% (inactive)	104% (inactive)	104	101
O=C(Nc1ccc(NC(=O)c2cc3ccccc3o2)cc1)c1ccco1	100% (inactive)	97.6	101	97% (inactive)	95.9	97.3	101% (inactive)	106% (inactive)	98.8% (inactive)	99.2	98.1
CCOC(=O)c1ccc(NC(=O)CCc2nc(-c3ccccc3Cl)no2)cc1	101% (inactive)	100	102	103% (inactive)	101	103	108% (inactive)	97.5% (inactive)	101% (inactive)	102	98
C[C@@H](C(=O)Nc1nc2ccc(F)cc2s1)N1C(=O)C2CC=CCC2C1=O (stereo partly drawn)	98.7% (inactive)	97.8	98.5	103% (inactive)	101	104	102% (inactive)	99.7% (inactive)	101% (inactive)	100	100
N/C(=N\OC(=O)c1ccccc1Cl)c1ccc(Cl)cc1	101% (inactive)	101	101	135% (inactive)	115	135	108% (inactive)	77.2% (inactive)	130% (inactive)	117	132
COc1ccc(Sc2ncnc3onc(C)c23)cc1	96.7% (inactive)	96.1	95.4	118% (inactive)	113	120	103% (inactive)	99.1% (inactive)	95.8% (inactive)	99.3	96
CCOc1c(Br)ccc2c1sc1nc[nH]c(=O)c12	101% (inactive)	99.8	100	105% (inactive)	99	108	103% (inactive)	99.1% (inactive)	100% (inactive)	97.6	100
N#CC(C(=O)NCc1ccccc1)c1nc2ccccc2nc1N1CCCC1 (stereo not drawn)	103% (inactive)	102	104	114% (inactive)	108	117	117% (inactive)	99.6% (inactive)	111% (inactive)	108	109

Compound	GFP response vs DMSO [1]	GFP response vs DMSO [1, 6] [%]	GFP response vs DMSO [1, 7] [%]	GFP response relative to DMSO [2]	GFP response relative to DMSO [2, 8] [%]	GFP response relative to DMSO [2, 9] [%]	GFP response vs DMSO [3]	GFP response, % of DMSO [4]	GFP response, % of DMSO [5]	GFP response, % of DMSO [5, 6] [%]	GFP response, % of DMSO [5, 7] [%]
O=C(c1ccc2c(c1)OCO2)N1CCN(c2ccc(F)cc2)CC1	103% (inactive)	101	102	90.2% (inactive)	89.5	91.1	102% (inactive)	98.5% (inactive)	99.1% (inactive)	96.5	99.8
Cc1cccc(C)c1OCCOC(=O)c1n[nH]c2ccccc12	98.8% (inactive)	97	100	96.5% (inactive)	93.6	82.8	106% (inactive)	91.9% (inactive)	95% (inactive)	96.4	93.3
Cc1ccc(N2C(=O)C(Cl)=C(Nc3c(C)n(C)n(-c4ccccc4)c3=O)C2=O)cc1	96.9% (inactive)	93.9	96.1	101% (inactive)	101	101	101% (inactive)	105% (inactive)	100% (inactive)	103	100
Cc1ccc(S(=O)(=O)N(CC(=O)Nc2cccnc2)c2ccccc2C)cc1	104% (inactive)	100	105	97% (inactive)	95.9	97.3	105% (inactive)	98.6% (inactive)	94.4% (inactive)	92	94.4
CCOC(=O)c1c(C)oc2c1c(C(c1cccnc1)N1CCOCC1)c(O)c1ccccc12 (stereo not drawn)	95% (inactive)	98.5	89.6	203% (active)	199	188	124% (inactive)	104% (inactive)	97.8% (inactive)	109	86.3
O=C(Cn1cc(/C=C\[N+](=O)[O-])c2ccccc21)Nc1ccccc1	97.4% (inactive)	97.4	97.6	94.1% (inactive)	94.4	94	98.3% (inactive)	94.7% (inactive)	99.7% (inactive)	101	99.7
Cc1c(C)c2ccc(OCC(=O)NCCCn3ccnc3)cc2oc1=O	97.8% (inactive)	97.4	98.5	96.7% (inactive)	96	96.1	105% (inactive)	97.6% (inactive)	101% (inactive)	101	101
COc1ccc(CN2CCSc3sccc3C2=O)cc1	93.2% (inactive)	90.7	93.9	110% (inactive)	109	112	92.6% (inactive)	97.3% (inactive)	102% (inactive)	103	102
Cc1cc(=O)[nH]c(-n2nc(C)cc2C)n1	98% (inactive)	99.1	97.8	101% (inactive)	101	100	105% (inactive)	99.8% (inactive)	94.4% (inactive)	97.4	91.9
COc1ccc(C2N(c3ccc(Cl)cc3)N=C(C(C)=O)N(C)N2C(C)=O)cc1 (stereo not drawn)	100% (inactive)	99.6	100	104% (inactive)	101	103	101% (inactive)	101% (inactive)	106% (inactive)	106	106
O=C(CSc1ccc(Cl)cc1)Nc1cccc(-c2nc3ccccc3[nH]2)c1	97.8% (inactive)	98	97.8	101% (inactive)	97.9	101	99.5% (inactive)	98% (inactive)	96.4% (inactive)	96.4	95.6
Cc1noc2ncnc(Sc3ccc(Cl)cc3)c12	96.6% (inactive)	94.9	97.2	140% (inactive)	130	141	102% (inactive)	94.7% (inactive)	104% (inactive)	101	102
Cc1ccc(NS(=O)(=O)c2ccc(CCC(=O)N3CCOCC3)cc2)cc1	94.6% (inactive)	94.6	94.9	95.4% (inactive)	96	95.1	96.2% (inactive)	102% (inactive)	101% (inactive)	103	101
CCCCC1OC23CCCCC2C(C#N)(C(=N)O3)C1(C#N)C#N (stereo not drawn)	101% (inactive)	100	96.8	118% (inactive)	117	111	176% (active)	103% (inactive)	119% (inactive)	103	98.7
O=C(Nc1nnc(-c2ccccc2Cl)o1)c1ccc(S(=O)(=O)N2CCCCCC2)cc1	100% (inactive)	98.6	99.8	97% (inactive)	97.5	96.2	101% (inactive)	95.1% (inactive)	97.3% (inactive)	93.8	98.1
CCN(CC)c1ccc(/C=C2\SC(=O)N(C(C)C)C2=O)o1	99.6% (inactive)	99.8	96.5	117% (inactive)	116	117	132% (inactive)	105% (inactive)	112% (inactive)	115	110
